Experimental data as given in ChEMBL document CHEMBL3751667, “Carbamate substituted 2-amino-4,6-diphenylpyrimidines as adenosine receptor antagonists” (Bioorg Med Chem Lett, 2016).
≈ marks a conversion by molar mass, not a printed value. Calls of active or inactive are those of the source. The calls are words filed in the database; no cut-off is given here.

Assays:
Adenosine receptor A1 = biological target: T1, Adenosine receptor A1 (Rattus norvegicus, UniProt P25099); test: Displacement of [3H]DPCPX from adenosine A1 receptor in Sprague-Dawley rat whole brain after 1 hr by scintillation counting
T1 sequence (P25099 whole entry): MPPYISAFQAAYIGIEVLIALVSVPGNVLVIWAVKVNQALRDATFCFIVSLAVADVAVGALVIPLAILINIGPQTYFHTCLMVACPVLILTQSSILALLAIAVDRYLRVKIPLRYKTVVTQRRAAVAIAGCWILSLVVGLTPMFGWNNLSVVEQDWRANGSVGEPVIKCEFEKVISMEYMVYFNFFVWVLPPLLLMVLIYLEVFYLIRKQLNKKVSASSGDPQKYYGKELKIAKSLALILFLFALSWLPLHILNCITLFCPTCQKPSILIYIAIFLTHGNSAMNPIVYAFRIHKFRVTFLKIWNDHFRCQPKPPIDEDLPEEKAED

Adenosine receptor A2a = Adenosine receptor A2a (Rattus norvegicus, UniProt P30543); test: Displacement of [3H]NECA from adenosine A2A receptor in Sprague-Dawley rat striatal membrane after 1 hr by scintillation counting; parameters: species or system Striatum
Sequence of Adenosine receptor A2a (P30543 whole entry): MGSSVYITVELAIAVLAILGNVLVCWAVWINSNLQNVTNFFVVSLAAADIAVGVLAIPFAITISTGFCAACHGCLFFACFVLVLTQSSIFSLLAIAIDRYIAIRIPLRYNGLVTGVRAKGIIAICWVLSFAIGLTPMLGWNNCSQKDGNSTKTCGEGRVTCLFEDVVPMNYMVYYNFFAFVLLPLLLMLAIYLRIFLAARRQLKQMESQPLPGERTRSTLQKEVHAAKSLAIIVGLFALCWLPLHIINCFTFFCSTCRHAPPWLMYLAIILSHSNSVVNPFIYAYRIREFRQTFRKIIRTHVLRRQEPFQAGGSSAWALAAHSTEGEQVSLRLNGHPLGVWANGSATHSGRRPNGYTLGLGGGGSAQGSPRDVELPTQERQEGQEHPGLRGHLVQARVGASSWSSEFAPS

Rattus norvegicus [1] = species on record: Rattus norvegicus; test: Selectivity ratio of Ki for adenosine A2A receptor in Sprague-Dawley rat striatal membrane to Ki for adenosine A1 receptor in Sprague-Dawley rat whole brain
Procedure, shortened: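 Index calculated as A2A Ki divided by A1 Ki. Both Ki values come from radioligand binding assays and are given as the mean ± SEM of duplicate determinations.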

Rattus norvegicus [2] = test: Reversal of haloperidol-induced catalepsy in Sprague-Dawley rat at 0.4 to 2 mg/kg, ip after 60 mins relative to control; assay type: functional, organism-based
Procedure, shortened: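 Sprague–Dawley rats, drug naïve, three groups; all given haloperidol 5.0 mg/kg i.p. to induce catalepsy. Thirty minutes later: DMSO (control) or test compound at 0.4 or 2 mg/kg. Catalepsy scored by standard bar test 60 minutes after first injection; compared with haloperidol + vehicle group by one-way ANOVA and Dunnett's post test.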

[3] = n-octanol-potassium phosphate buffer partition coefficient, log D of the compound at pH 7.4 by shake flask method; assay type: physicochemical
Procedure, shortened: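 Shake flask method; hydrophilic phase potassium phosphate buffer pH 7.4, hydrophobic phase n-octanol.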

[4] = Solubility of the compound at 4.5 mg after 24 hrs by HPLC analysis; assay type: physicochemical
Procedure, shortened: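 Water solubility: excess compound shaken in water at 37 °C.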

SMILES | Ki (Adenosine receptor A1) [nM] | Ki (Adenosine receptor A2a) [nM] | Ratio Ki (Rattus norvegicus [1]) | Activity (Rattus norvegicus [2]) | logD [3] | solubility at 24 h [4] [µM]
CC(C)N(C(=O)Oc1cccc(-c2cc(-c3ccccc3)nc(N)n2)c1)C(C)C | 0.175 | 12.1 | 69 | – | – | –
Nc1nc(-c2ccccc2)cc(-c2cccc(OC(=O)N3CCOCC3)c2)n1 | 2.65 | 3.5 | 1.3 | Active | – | –
Nc1nc(-c2ccccc2)cc(-c2cccc(OC(=O)N(c3ccccc3)c3ccccc3)c2)n1 | 10.7 | 451 | 42 | – | – | –
CN1CCN(C(=O)Oc2cccc(-c3cc(-c4ccccc4)nc(N)n3)c2)CC1 | 2.04 | 1.58 | 0.8 | inactive | 4.03 | 0.22 (≈ 0.0857 µg/mL)
Nc1nc(-c2ccccc2)cc(-c2cccc(OC(=O)N3CCCCC3)c2)n1 | 1.95 | 8.94 | 4.6 | – | – | –
CN(C)C(=O)Oc1cccc(-c2cc(-c3ccccc3)nc(N)n2)c1 | 2.06 | 51.9 | 25 | – | – | –
CN(C(=O)Oc1cccc(-c2cc(-c3ccccc3)nc(N)n2)c1)c1ccccc1 | 1.07 | 39.9 | 37 | – | – | –
Nc1nc(-c2ccccc2)cc(-c2cccc(OC(=O)N3CCCC3)c2)n1 | 0.835 | 24.8 | 30 | – | – | –
CCN(CC)C(=O)Oc1cccc(-c2cc(-c3ccccc3)nc(N)n2)c1 | 0.468 | 22.8 | 49 | – | – | –
